High-throughput results (PubChem)
An excerpt weighted towards active compounds, which were near 5.8% of everything screened.
Pf Dd2 inh: P. falciparum Dd2 growth inhibition. SYBR Green, 72 h; stronger effect = lower value. activity change, % at 10 µM. actives 2.3% (n = 94,000). AID 1159554; in the data active means activity change below about -80%; inconclusive means no clear call, values can overlap the other calls
T cruzi growth-1: inhibitors of T. cruzi proliferation; T. cruzi beta-gal in NIH3T3, GalScreen luminescence, 90 h; actives 5.9% (n = 77,000); inhibition, % at 8.34 µM; AID 624255;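 active means mean inhibition above about 93%, with at least 55% of replicates each passing it, limit read from the data, passing the limit was not always enough; inconclusive means only one of those two conditions holds; inactive means neither condition holds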
IDH1 R132H inh: IDH1 R132H (human) inhibition; IDH1 R132H reductase, diaphorase/resazurin fluorescence, 60 min; inhibition, % at 10 µM; actives 0.18% (n = 70,000); in the data active means inhibition above about 34%; inconclusive means no clear call, values can overlap the other calls; inactive means below about 11%;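 further: 0% = DMSO and 100% = no enzyme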
GASC1 inh: blocks human GASC-1 (KDM4C) demethylase activity; Q9H3R0; GST-KDM4C 2-372, H3K9me3 peptide, LANCE TR-FRET; inhibition, % at 12.5 µM; actives 0.15% (n = 96,000); AID 720574;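 active means mean replicate inhibition above about 25%, with at least 55% of replicates also reaching it, limit read from the data, passing the limit was not always enough; inconclusive means only one of those two conditions met; inactive means neither condition met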
Target sequence (Q9H3R0 2-372 limits assumed): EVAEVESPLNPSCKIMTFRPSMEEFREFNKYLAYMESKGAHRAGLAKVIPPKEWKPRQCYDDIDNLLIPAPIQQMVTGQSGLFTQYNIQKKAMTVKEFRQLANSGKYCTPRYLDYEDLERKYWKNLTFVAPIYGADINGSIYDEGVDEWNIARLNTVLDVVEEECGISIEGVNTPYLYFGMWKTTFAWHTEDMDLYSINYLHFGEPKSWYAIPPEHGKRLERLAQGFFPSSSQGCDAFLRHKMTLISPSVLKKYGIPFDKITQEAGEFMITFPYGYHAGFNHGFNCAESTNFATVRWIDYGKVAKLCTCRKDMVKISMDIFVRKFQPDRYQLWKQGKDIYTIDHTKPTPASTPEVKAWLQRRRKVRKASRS
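Material: GST-tagged GASC-1 (JMJD2C) catalytic fragment, aa 2-372. Input: enzyme final amount 10 nM. Medium: HEPES buffer, pH 7.5, plus ascorbate. Reagent: H3K9me3 peptide substrate, Fe(II), 2-oxoglutarate. Doses: single dose. Times: reaction 30 min RT, detection step 1 h RT. Measured by: LANCE TR-FRET. Evaluation: Fall in 671/618 emission ratio as inhibition.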
T cruzi growth-2: inhibitors of T. cruzi proliferation | shares compounds with T cruzi growth-1 | T. cruzi beta-gal in NIH3T3, GalScreen luminescence, 90 h | inhibition, % at 8.35 µM | actives 72% (n = 5,600) | AID 651739;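 active means mean replicate inhibition above about 95% and at least 55% of replicates individually reaching it, limit read from the data; inconclusive means only one of the two criteria is met; inactive means neither criterion is met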
T cruzi growth-3: inhibitors of T. cruzi proliferation; T. cruzi beta-gal in NIH3T3, GalScreen luminescence, 90 h; actives 21% (n = 5,600); AID 651740; inhibition, % at 2.09 µM; shares compounds with T cruzi growth-1;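 active means mean inhibition above about 95%, with at least 55% of replicates also reaching it, limit read from the data; inconclusive means meets just one of the two conditions; inactive means meets neither condition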;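 further: plate controls were neutral control median for no effect and positive control median for full effect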
NIH3T3 tox: NIH/3T3 (mouse) viability loss. shares compounds with T cruzi growth-1. cytotoxicity (signal decrease), % at 8.35 µM. actives 14% (n = 5,600). NIH/3T3 viability, CellTiter-Glo ATP luminescence, 90 h;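 active means mean signal decrease across replicates above about 35% based on untreated-well scatter, with enough replicates individually passing, limit read from the data; inconclusive means no rule stated though some were filed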;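 further: 0% = median of neutral control wells and 100% = median of positive control wells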
3T3 cytotox 2: NIH/3T3 (mouse) viability loss. shares compounds with T cruzi growth-1. NIH/3T3 viability, CellTiter-Glo ATP luminescence, 90 h. inhibition, % at 24.9 µM. actives 56% (n = 5,600);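 active means mean loss of cell viability signal at or above a set limit, and enough replicates individually reaching it; inconclusive means meets only the mean limit or only the replicate share; inactive means meets neither condition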;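 further: 0% = median of neutral control wells and 100% = median of positive control wells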
* hit, by the source's call.

How did COc1ccc2c3c(n(C)c2c1)[C@@H](CO)N(C(=O)Nc1ccccc1F)CC31CN(C(C)=O)C1 do in these assays?
Pf Dd2 inh: 30; GASC1 inh: -1

Results for C[C@H](CO)N1C[C@H](C)[C@H](CN(C)S(=O)(=O)c2ccc(F)cc2)Oc2cc(Br)ccc2S1(=O)=O ?
Pf Dd2 inh: -7; T cruzi growth-1: 98*; IDH1 R132H inh: -6; GASC1 inh: -2; T cruzi growth-2: 100*; T cruzi growth-3: 29; NIH3T3 tox: 33; 3T3 cytotox 2: 65*

How did C[C@@H]1CCCCO[C@@H](CN(C)S(=O)(=O)c2ccc(Cl)cc2)[C@@H](C)CN([C@@H](C)CO)C(=O)c2cc(NC(=O)Nc3ccc4c(c3)OCO4)ccc2O1 do in these assays?
Pf Dd2 inh: -88*; T cruzi growth-1: 97*; GASC1 inh: 0; T cruzi growth-2: 105*; T cruzi growth-3: 79; NIH3T3 tox: 16; 3T3 cytotox 2: 27

Results for C[C@H](CO)N1C[C@H](C)[C@H](CN(C)C(=O)Nc2cccc3ccccc23)Oc2ncc(C#Cc3ccc(F)cc3)cc2C1=O ?
Pf Dd2 inh: -75

Results for COc1ccc(NC(=O)N2CCCCN3[C@H](CO)[C@@H](c4ccc(C#CCC(C)C)cc4)[C@H]3C2)cc1 ?
Pf Dd2 inh: -68; T cruzi growth-1: 122*; GASC1 inh: -1; T cruzi growth-2: 88; T cruzi growth-3: 101*; NIH3T3 tox: 117*; 3T3 cytotox 2: 106*

What do the screens show for `COc1ccccc1C#Cc1ccc2c(c1)[C@H]1[C@H](CCN1C(=O)c1ccc(F)cc1)[C@@H](CO)N2`?
Pf Dd2 inh: -65; GASC1 inh: -3

How did C[C@H]1CN([C@@H](C)CO)C(=O)c2cccc(NC(=O)Nc3ccc(C(F)(F)F)cc3)c2O[C@H]1CN(C)Cc1ccc(C(F)(F)F)cc1 do in these assays?
Pf Dd2 inh: -8; T cruzi growth-1: 94; GASC1 inh: -1

Results for N#C[C@H]1[C@H](c2ccc(C#CC3CCCC3)cc2)[C@H](CO)N1C(=O)Cc1ccccn1 ?
Pf Dd2 inh: -43; GASC1 inh: 0

How did N#C[C@H]1N[C@H](CO)[C@H]1c1ccc(C#Cc2ccc(F)cc2)cc1 do in these assays?
Pf Dd2 inh: -1; T cruzi growth-1: 101*; GASC1 inh: -3; T cruzi growth-2: 101*; T cruzi growth-3: 76; NIH3T3 tox: 13; 3T3 cytotox 2: 19

How did O=C(c1ccc(F)cc1)N1C[C@@H]2N[C@H](C1)C2c1ccc(/C=C/c2ccccc2)cc1 (stereo partly specified) do in these assays?
Pf Dd2 inh: -27; GASC1 inh: -1

What do the screens show for `CN(C)CC#Cc1ccc([C@H]2[C@H](CO)N3CCCCN(C(=O)CN(C)C)C[C@@H]23)cc1`?
Pf Dd2 inh: -89*; T cruzi growth-1: inconclusive; GASC1 inh: 3; T cruzi growth-2: 76; T cruzi growth-3: 16; NIH3T3 tox: 15; 3T3 cytotox 2: 25

Results for C[C@H](CO)N1C[C@H](C)[C@H](CN(C)C(=O)c2ccncc2)Oc2cc(C#CC3CC3)ccc2S1(=O)=O ?
Pf Dd2 inh: -48; T cruzi growth-1: 103*; IDH1 R132H inh: 6; GASC1 inh: 1; T cruzi growth-2: 92; T cruzi growth-3: 74; NIH3T3 tox: 0; 3T3 cytotox 2: 28*
